Assay [1] in a line: Antioxidant activity assessed as DPPH free radical scavenging activity by measuring trolox equivalent by spectrophotometric analysis. The class given is functional. The gist of the method: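 Diluted compound solution (0.750 mL) added to 1.5 mL methanolic DPPH. Absorbance decrease read at 517 nm. Blank was DPPH plus methanol. Inhibition % = [(AB−As)/AB]×100. Trolox calibration curve used as standard.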

A short description of assay [2]: Antioxidant activity assessed as ferric ion reducing activity by measuring trolox equivalents after 10 mins by FRAP assay. The class given is functional. The gist of the method:
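Reagent made fresh: 0.1 M acetate buffer pH 3.6, 10 mM TPTZ in 40 mM HCl and 20 mM FeCl3 at 10:1:1 (v/v/v). Diluted sample (0.1 mL) added to 1.9 mL reagent; solvent used for blank. Absorbance at 593 nm after 10 min, increase taken over blank. Expressed as Trolox activity from calibration curve.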

Assay [3] can be described thus: Antioxidant activity assessed as AAPH-induced radical scavenging activity by measuring trolox equivalents for oxygen radical absorbance capacity measured at 5 mins intervals up to 30 mins by ORAC-FL assay. The class given is functional. The gist of the method:
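Fluorescein (85 nM) as target, AAPH as peroxyl radical generator, 0.2 mL final volume. Compounds dissolved in methanol and diluted in phosphate buffer pH 7.4. Fluorescence read at ex 485/em 538 nm, 37 °C, every 5 min up to 30 min after AAPH. Value from difference in areas under fluorescein decay curves, blank vs sample. Trolox calibration 40–240 µM; µmol TE per gram compound.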

A short description of assay [4]: Antiproliferative activity against human Colo38 cells after 7 days by Coulter counter method. The class given is functional, cell-based. To be noted: 168 h. The method, boiled down: (§1)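 RPMI 1640 with 10% FBS, penicillin, streptomycin and 2 mM glutamine, pH 7.2, 37 °C, 5% CO2. Stocks 20 mM in MeOH/DMSO 10%, diluted in MeOH, added at serial dilutions. Cells suspended in physiological solution and counted by Coulter counter. IC50 = 50% growth inhibition while untreated cells in log phase. Untreated cells as negative control on every plate.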

Assay [5] has as its system K562. Briefly: Antiproliferative activity against human K562 cells after 7 days by Coulter counter method. The class given is functional, cell-based. The conditions noted are these: K562, 168 h. The method, boiled down: as §1
The nature of assay [6]: UV filtering activity of the compound assessed as maximum absorption wavelength. The class given is functional. The gist of the method:
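UV absorption spectrum recorded in methanol at 0.000034 (± 0.0000033) M; wavelength of maximum absorption taken, together with molar extinction coefficient.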

Assay [7] is described as follows: UV filtering activity of the compound assessed as wavelength at which the integral of the spectral absorbance curve reaches 90% of area under the curve from 290 to 400 nm. The class given is functional. The gist of the method: (§2)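 Spectra recorded on methanolic solutions at 0.000034 (± 0.0000033) M. Absorbance converted to transmittance by A(λ) = −Log[T(λ)], and SPF, UVA/UVB ratio, UVAPF and critical wavelength derived from the transmittance spectrum. Method adapted from the official in vitro SPF method; UVAPF per ISO-24443. PBSA served as reference.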

Assay [8] in a line: UV filtering activity of the compound assessed as solar protection factor relative to control. The format is functional. The method, boiled down: as §2
Assay [9] can be described thus: UV filtering activity of the compound assessed as UVA/UVB ratio. The class given is functional. The gist of the method:
as §2

The nature of assay [10]: UV filtering activity of the compound assessed as UVA protection factor value relative to control. The class given is functional. The method, boiled down: as §2
Assay [11] has as its system K562. The assay can be described thus: Induction of erythroid differentiation on human K562 cells after 5 days by benzidine staining-based assay. The class given is functional. The method, boiled down:
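K562 cells treated in culture, then scored for erythroid differentiation by benzidine staining with 0.2% benzidine in 5 M glacial acetic acid and 10% H2O2. Assayed after 5, 6 and 7 days of treatment; value given as percentage of differentiated cells.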

pIC50: −log10 of the molar value.

The pIC50 is the negative decadic logarithm of the IC50, by convention in mol/L. Read a low pIC50 as a high IC50. Turning to `O=C(N/N=C/c1c(O)cc(O)cc1O)c1cc2ccccc2o1`, the Activity in assay [1] was 1140 µmolequiv/g; in [2], 4020 µmolequiv/g; in assay [3], 3560 µmolequiv/g; in [6] it was 345 nm; in assay [7], 366 nm. Moreover, the values for the pIC50 (in assay [4]; in the assay on K562 [5]) were 4.61 and 4.19, respectively. Besides, in assay [8], the SPF is 1.99. Moreover, the Ratio in [9] stood at 1.32. In addition, in assay [10], the UVAPF was found to be 2.02.
For `O=C(N/N=C/c1cccc(O)c1)c1cc2ccccc2o1`, the Activity was found to be 76.7 µmolequiv/g in assay [1]; 1670 µmolequiv/g in assay [2]; 6790 µmolequiv/g in [3]; 314 nm in assay [6]; 353 nm in assay [7]. The pIC50 was 5.21 in [4] and 4.28 in the assay with K562 [5]. Further, the SPF in assay [8] was 7.58. Besides, the Ratio in [9] was 0.85. Also, the UVAPF in [10] was determined as 2.45.
Consider `O=C(N/N=C/c1ccc(O)cc1O)c1cc2ccccc2o1`, for which the Activity came out at 149 µmolequiv/g in assay [1]; 1210 µmolequiv/g in [2]; 9380 µmolequiv/g in assay [3]; 5% with K562 [11]; 343 nm in assay [6]; 342 nm in assay [7]. The pIC50 in assay [4] is 6.24; in the assay with K562 [5], 5.37. The SPF in [8] was 10.2. The Ratio in assay [9] was 0.26. The UVAPF in [10] was found to be 1.5.
Regarding `O=C(N/N=C/c1ccc(O)cc1)c1cc2ccccc2o1`, the Activity stood at 45.8 µmolequiv/g in [1]; 2290 µmolequiv/g in assay [2]; 26100 µmolequiv/g in assay [3]; 328 nm in assay [6]; 322 nm in assay [7]. For the same compound, the pIC50 in [4] was 4.40; in the assay with K562 [5], 4.10. Further, in [8], the SPF worked out at 3.4. The Ratio in assay [9] came to 0.29. The UVAPF in assay [10] was determined as 1.03.
For the compound `CCN(CC)c1ccc(/C=N/NC(=O)c2cc3ccccc3o2)c(O)c1`, the Activity in [1] was determined as 1010 µmolequiv/g; in assay [2] it was 4150 µmolequiv/g; in [3] it was 22100 µmolequiv/g; in [6], 381 nm; in assay [7], 387 nm. Further, the values for the pIC50 (in [4]; in the assay on K562 [5]) were 6.36 and 6.28, respectively. In addition, the SPF in assay [8] worked out at 2.59. Also, the Ratio in [9] was 1.29. The UVAPF in assay [10] is 3.6.
With `O=C(N/N=C/c1cc(Cl)ccc1O)c1cc2ccccc2o1`, the Activity result in assay [1] is “Below limit of detection”; in assay [2], 46.3 µmolequiv/g; in assay [6], 310 nm; in [7], 357 nm. Moreover, the negative logarithm of the IC50 (pIC50) is 5.69 in assay [4] and 5.43 with K562 [5]. In assay [8], the SPF was 5.78. Besides, the Ratio in assay [9] amounted to 1.14. In [10], the UVAPF worked out at 2.89.
With `O=C(N/N=C/c1cc(O)ccc1O)c1cc2ccccc2o1`, the Activity amounted to 6200 µmolequiv/g in [1]; 6970 µmolequiv/g in assay [2]; 19000 µmolequiv/g in assay [3]; 306 nm in assay [6]; 366 nm in assay [7]. The pIC50 in assay [4] is 5.20; with K562 [5], 4.43. In addition, in assay [8], the SPF is 2.18. The Ratio in assay [9] is 1.33. Also, the UVAPF in assay [10] came to 2.38.
As for `O=C(N/N=C/c1ccc(O)c(O)c1O)c1cc2ccccc2o1`, the Activity in assay [1] was determined as 9210 µmolequiv/g; in [2] it was 13200 µmolequiv/g; in [3], 5260 µmolequiv/g; in assay [6], 336 nm; in [7], 353 nm. Further, the pIC50 is 5.19 in assay [4] and 5.22 in the assay on K562 [5]. Also, in assay [8], the SPF worked out at 7.58. The Ratio in assay [9] turned out to be 0.85. Also, the UVAPF in [10] turned out to be 2.45.
Regarding `O=S(=O)(O)c1ccc2[nH]c(-c3ccccc3)nc2c1`, the figures for the Activity in assay [6] and in assay [7] were 302 nm and 394 nm, respectively. The SPF in [8] was determined as 1.68. Also, the Ratio in [9] came out at 1.27. Also, the UVAPF in assay [10] was 5.1.
For `O=C(N/N=C/c1c(O)ccc2ccccc12)c1cc2ccccc2o1`, the Activity is 132 µmolequiv/g in assay [1], 132 µmolequiv/g in assay [2], 329 nm in assay [6] and 359 nm in [7]. Besides, the pIC50 in [4] was 5.52; in the assay with K562 [5], 5.35. For the same compound, the SPF in [8] is 8.82. Moreover, the Ratio in assay [9] was determined as 0.39. The UVAPF in assay [10] was found to be 2.85.
For `COc1cc(/C=N/NC(=O)c2cc3ccccc3o2)ccc1O`, the Activity in [1] was 101 µmolequiv/g; in assay [2] it was 3100 µmolequiv/g; in assay [3], 10900 µmolequiv/g; with K562 [11], 5%; in [6] it was 334 nm; in assay [7], 371 nm. Further, the pIC50 in assay [4] was 4.31; in the assay on K562 [5] it was 5.25. The SPF in [8] was found to be 3.36. In addition, in assay [9], the Ratio is 2.33. Also, in [10], the UVAPF came out at 5.57.
